The values below come from publication PMC7094870 (ACS chemical biology, 2020).

One data set addresses (UniProt A4D937). Briefly: CrpE P450 substrate binding titration. Set-up: species or system Nostoc sp. ATCC 53789.
Data set [1] deals with CrpE P450 (histidine tagged). Briefly: CrpE P450 substrate binding titration. Set-up: species or system Nostoc sp. ATCC 53789. The settings on record: type I (substrate-like) or type II (inhibitor-like) shift.
For the next data set, the system named is CrpE P450. Kind of data set: CrpE in vitro epoxidation conversion assay. In kind it is biochemical, Nostoc sp. ATCC 53789.
Data set [2] has as its system CrpTE (cryptophycin thioesterase). Briefly: Analytical substrate conversion assay of CrpTE. In kind it is biochemical. The essentials:
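Analytical-scale reactions of CrpTE with NAc-activated seco substrates carrying varied unit A aryl or heterocyclic groups (including methyl pyrazoles), with the benzyl substrate run as a control. Chromatographic peaks were assigned to unreacted starting material, hydrolysis product and cyclized macrolactone. Where starting material and hydrolysis peaks co-eluted, values were estimated from extrapolated peaks.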

Sequence of (UniProt A4D937) (A4D937 1-450): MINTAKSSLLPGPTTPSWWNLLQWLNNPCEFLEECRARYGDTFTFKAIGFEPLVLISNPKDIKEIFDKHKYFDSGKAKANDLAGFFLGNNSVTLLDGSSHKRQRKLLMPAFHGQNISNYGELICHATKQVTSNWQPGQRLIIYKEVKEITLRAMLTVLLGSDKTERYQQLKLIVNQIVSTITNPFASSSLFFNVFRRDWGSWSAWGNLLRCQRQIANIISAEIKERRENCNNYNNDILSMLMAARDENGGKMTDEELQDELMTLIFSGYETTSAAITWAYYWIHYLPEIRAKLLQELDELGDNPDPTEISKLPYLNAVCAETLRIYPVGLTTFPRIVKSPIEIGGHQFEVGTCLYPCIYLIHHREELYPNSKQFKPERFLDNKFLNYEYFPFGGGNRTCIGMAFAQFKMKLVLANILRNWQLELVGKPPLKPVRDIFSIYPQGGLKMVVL

What is called Kd is the free concentration of one partner at which half of the binding sites on the other are occupied at equilibrium, for simple one-to-one binding. `COc1ccc(C[C@H]2NC(=O)/C=C/C[C@@H]([C@H](C)/C=C/c3ccccc3)OC(=O)[C@H](CC(C)C)OC(=O)[C@H](C)CNC2=O)cc1Cl` [16a, cryptophycin 3]: at (UniProt A4D937), the Kd was 530 ± 150 nM. The “spectral shift on binding to CrpE” value in data set [1] was “type I shift”. Besides, the “conversion (CrpE epoxidation)” value in the data set on CrpE P450 (RhFRED redox system) is recorded as “no conversion”. Also, the “percent conversion (CrpE epoxidation)” value in the data set on CrpE P450 (spinach ferredoxin and ferredoxin reductase redox system) worked out at 38%. Also, the “total turnover number (TTN)” value in data set [2] (TTN = moles of product / moles of TE) is reported as 110. Also, in data set [2] (analytical scale, wild type CrpTE, NAc-activated seco substrate), the “percent conversion (CrpTE cyclization)” value is on record as 73%.
